Screens as filed in PubChem.
KCNK9 inh: inhibitors of human KCNK9 two-pore domain potassium channel; Q9NPC2; HEK293 KCNK9, FluxOR thallium flux fluorescence; hits give low values; B-score at 10 µM; 1.2% of 310,000 active;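 active = ratio B-score over 3 SD below the library mean, with starting fluorescence within 5 SD of its mean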;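 also: negative B-score means less thallium flux so channel inhibition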
Target sequence (Q9NPC2 whole entry, looked up, the tested form may be a part): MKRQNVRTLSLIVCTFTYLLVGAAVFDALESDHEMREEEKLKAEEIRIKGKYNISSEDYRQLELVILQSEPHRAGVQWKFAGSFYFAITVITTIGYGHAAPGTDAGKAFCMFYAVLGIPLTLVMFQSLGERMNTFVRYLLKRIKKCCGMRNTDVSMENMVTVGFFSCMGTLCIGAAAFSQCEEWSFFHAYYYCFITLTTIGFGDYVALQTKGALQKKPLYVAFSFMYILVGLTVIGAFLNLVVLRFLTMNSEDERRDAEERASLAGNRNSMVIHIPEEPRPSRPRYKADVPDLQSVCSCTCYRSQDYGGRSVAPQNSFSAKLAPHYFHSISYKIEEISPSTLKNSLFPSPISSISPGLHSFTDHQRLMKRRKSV
KCNQ1 block: blocks the human KCNQ1 potassium channel. P51787. CHO-K1 KCNQ1, FluxOR thallium flux fluorescence; hits give high values. B-score at 10 µM. 1.3% of 310,000 active. AID 2642;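 active = compounds whose thallium flux B-score, printed positive for inhibition, exceeds three library SD while starting fluorescence stays within three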;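 also: channel opened by potassium depolarization with thallium stimulus after 20 min compound exposure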
KCNK3 inh: human KCNK3 channel inhibition, primary screen | O14649 | CHO-KCNK3 thallium flux, FluxOR fluorescence; hits give low values | B-score at 10 µM | 0.84% of 340,000 active;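 active = B-score under library mean minus 4 SD, starting fluorescence ratio at most library mean plus 5 SD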;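 also: more negative B-score means stronger inhibition of thallium flux through KCNK3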
Target sequence (O14649 whole entry, looked up): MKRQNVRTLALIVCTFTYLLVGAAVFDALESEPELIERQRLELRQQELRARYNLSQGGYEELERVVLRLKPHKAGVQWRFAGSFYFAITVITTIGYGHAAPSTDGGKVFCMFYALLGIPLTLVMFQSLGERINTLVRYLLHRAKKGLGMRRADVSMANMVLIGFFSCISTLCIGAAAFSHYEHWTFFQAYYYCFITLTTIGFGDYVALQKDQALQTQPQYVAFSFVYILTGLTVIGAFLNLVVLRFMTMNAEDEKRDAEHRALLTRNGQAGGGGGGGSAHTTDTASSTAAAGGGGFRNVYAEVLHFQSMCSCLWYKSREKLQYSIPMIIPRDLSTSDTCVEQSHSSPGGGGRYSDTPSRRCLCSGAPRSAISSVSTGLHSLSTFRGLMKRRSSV
hERG protect: shields human hERG channel from block by proarrhythmic agents. 0.51% of 310,000 active. AID 1511. activation (rescue from dofetilide block), less the hit threshold, % at 10 µM. CHO-hERG, FluxOR thallium flux, dofetilide IC70 present. Q12809;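 active = activation above the mean of controls blocked by dofetilide plus 5 SD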;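 also: thallium influx through hERG after potassium depolarization seen as dye fluorescence rise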
Cl transport mod: KCC2 (human) Cl- transport modulation. 2.2% of 190,000 active. B-score of Tl+ flux slope (higher = more flux/activation; lower = inhibition) at 10 µM. KCC2 cells, thallium flux FluoZin-2 fluorescence. AID 1456;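 active = thallium flux slope and its plate-corrected score both differing from the plate sample mean at a set confidence after two filtering rounds, in either direction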;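 also: slope of fluorescence scaled to starting intensity during 10 to 20 s after thallium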
KCNQ1 pot: potentiates or activates the human KCNQ1 potassium channel. B-score at 10 µM. AID 2648. P51787. 0.35% of 310,000 active. CHO-K1 KCNQ1, thallium flux FluxOR fluorescence; hits give high values;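 active = fluorescence ratio B-score, a plate-corrected score, at least three library SD, with initial intensity B-score within 5 SD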
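System: CHO-K1 cells stably expressing KCNQ1 / Medium: assay buffer for compound exposure, DMSO matched across wells / Reagent: thallium- and potassium-containing depolarizing buffer / Compound: one concentration, matched DMSO / Incubation: 20 min compound pretreatment at room temperature / Measured by: kinetic FluxOR fluorescence, 10 s baseline plus 110 s post-stimulus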
KCC2 secondary: KCC2 (human) modulation, secondary assay | shares compounds with Cl transport mod | HEK293-KCC2, thallium flux, FluoZin2 fluorescence; hits give high values | 15% of 3,700 active | AID 1713 | normalised thallium flux (F/F0 slope) at 10 µM;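 active = thallium flux slope above the same plate's solvent-only control mean plus 3 SD; inconclusive = the two replicate wells disagree; inactive = no significant difference from solvent-only control wells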
KCC2 bumet counter: thallium flux despite bumetanide block in KCC2 cells, secondary assay 3 | HEK293-KCC2 + bumetanide/ouabain, thallium flux FluoZin2; hits give high values | normalized thallium flux at 10 µM | shares compounds with Cl transport mod | 49% of 3,700 active;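 active = thallium entry rate above the same plate's blocked-transporter control wells by more than 3 SD; inconclusive = the two repeat wells disagree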;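 also: raw slope of fluorescence over initial fluorescence between 10 and 20 s after thallium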
KCC2 sec2: confirmation of human KCC2 transport modulators; shares compounds with Cl transport mod; HEK293-KCC2, thallium flux FluoZin2 fluorescence; actives lie on both sides; F/F0 rise rate, 10–20 s post-thallium; normalized thallium flux at 10 µM; 23% of 3,700 active; AID 1715;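 active = thallium flux slope more than 3 SD above or below the plate's solvent-only control mean, mostly below; inconclusive = the two repeat wells disagreed; inactive = no significant shift from solvent-only controls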;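 also: raw slope with 0.1% DMSO as baseline and bumetanide as block control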
HEK293 Tl flux: acts in parental HEK cells, KCC2 counter-screen; shares compounds with Cl transport mod; HEK293 parental cells, thallium flux FluoZin2, ouabain; baseline-ratio fluorescence slope, 10–20 s after thallium; thallium flux rate (normalised fluorescence) at 10 µM; 46% of 3,700 active; AID 1716;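 active = thallium flux rate significantly above the same plate's solvent-only control wells, beyond their mean plus 3 SD; inconclusive = the two replicate wells gave conflicting results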
KCC2 retest ouab: modulates human KCC2 on retest with ouabain; shares compounds with Cl transport mod; HEK293-KCC2, thallium flux FluoZin2 fluorescence; bidirectional: low = inhibitor, high = activator; raw Tl+ flux slope (below DMSO = inhibition, above = activation) at 10 µM; 48% of 3,700 active;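 active = thallium flux slope beyond 3 SD from same-plate DMSO control mean in most replicates, usually higher, sometimes lower; inconclusive = repeat tests gave conflicting results; inactive = no significant difference from controls in most replicates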;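 also: slope of initial-normalized fluorescence between seconds 10 and 20 after thallium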
HEK counter2: counter-screen for KCC2 modulators: effect in parental HEK293 cells | shares compounds with Cl transport mod | thallium flux FluoZin-2 fluorescence slope | thallium flux slope at 10 µM | 33% of 3,700 active | AID 1718;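 active = thallium flux slope above the same plate's solvent-control mean plus 3 SD in both duplicate wells; inconclusive = duplicate wells that disagreed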;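 also: run without ouabain in cells lacking the KCC2 cotransporter; slope of fluorescence scaled to its starting value between 10 and 20 s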
* marks the source's active call; other numbers are inactive results; i = inactive; u = inconclusive; x = no result given. Hits are enriched below; roughly 4.1% of the tested compounds scored in any of these assays.

SMILES	KCNK9 inh	KCNQ1 block	KCNK3 inh	hERG protect	Cl transport mod	KCNQ1 pot	KCC2 secondary	KCC2 bumet counter	KCC2 sec2	HEK293 Tl flux	KCC2 retest ouab	HEK counter2
O=C(Nc1nc(-c2ccc(S(=O)(=O)N3CCCCCC3)cc2)cs1)c1cccs1	i	i	i	-11	-0.13	i	x	x	x	x	x	x
COc1ccc(OCC(=O)NNC(=O)c2cc3ccccc3o2)cc1	i	i	i	-3	5.1*	i	0.013*	0.017*	0.032	u	u	0.013
Cc1[nH]n(-c2ccccc2)c(=O)c1/C=N/N(c1ccccc1)c1ccccc1	i	i	i	-5	68*	i	u	0.11*	0.072*	0.063*	0.088*	0.061*
CN(CC(=O)Nc1ccccc1Cl)C(=O)COC(=O)Cc1ccc(F)cc1	i	i	i	-12	x	i	x	x	x	x	x	x
CCOC(=O)C1=C(C)NC(C)=C(C(=O)OCC)C1c1ccc(C)o1	i	i	i	-3	-1.4	i	x	x	x	x	x	x
COc1ccccc1OCC(=O)N/N=C1\CCCCc2ccccc21	i	i	i	-15	-2.6	i	x	x	x	x	x	x
Fc1ccc(-c2nn3c(C4COc5ccccc5O4)nnc3s2)cc1 (configuration not stated)	i	i	i	-13	-4.5*	i	0.0055	0.0045	0.03	0.0079	0.019	0.011
CCC1CCCCN1C(=O)CSc1nnc(CNC(=O)c2cc(OC)c(OC)c(OC)c2)o1 (configuration not stated)	i	i	i	-4	6.7*	i	0.0076	0.0046	0.032	0.0079	0.02	0.011
Cc1ccc(S(=O)(=O)N2CC(O)CC2C(=O)OCC(=O)c2ccccc2Cl)cc1C (configuration not stated)	i	i	i	-10	-4.1*	i	u	0.0044	0.035	0.0039	0.015*	0.011
O=C(O)c1cccc(N2C(=S)N=C(Nc3ccccc3)C23CCCCC3)c1	i	i	i	-7	-1.9	i	x	x	x	x	x	x
Cc1ccccc1C(=O)N(CC(=O)Nc1sc(C)c(C)c1C(N)=O)C1CCCC1	i	i	i	-4	x	i	x	x	x	x	x	x
O=C(Nc1ccc(Cl)cc1)Nc1ccc2c(c1)OCO2	i	i	i	-12	x	i	x	x	x	x	x	x
Cc1ccccc1C(=O)NC1CC2CCCC(C1)N2Cc1ccc(Cl)cc1 (configuration not stated)	i	i	i	-6	x	i	x	x	x	x	x	x
O=C(NNC(=O)c1ccccc1Cl)c1ccccc1Cl	i	i	i	-1	0.16	i	x	x	x	x	x	x
O=C(O)CSc1ncnc2sc3c(c12)CCC3	i	i	i	-8	7.8*	i	0.016*	0.035*	0.031	0.016*	0.037*	0.012*
CC(=O)Oc1ccc(C(c2ccc(OC(C)=O)cc2)c2ccccn2)cc1	i	i	i	-5	31*	i	u	0.047*	0.056*	0.028*	0.047*	0.027*
O=C(NCCc1cccc(Cl)c1)c1cc([N+](=O)[O-])ccc1Cl	i	i	i	-5	-1.7	i	x	x	x	x	x	x
C=C(C)CNC(=S)NN=C1c2ccccc2-c2ccccc21	i	i	i	22*	28*	i	0.0068	0.075*	0.046*	0.026*	0.055*	0.027*
C=CCN(CC=C)C(=S)NC(=O)Cc1cccc2ccccc12	i	i	i	10*	x	10*	0.043*	0.15*	0.061*	0.1*	0.13*	0.054*
Cc1[nH]c(N=Nc2ccccc2)nc1N=Nc1ccccc1	i	i	i	-13	76*	i	0.04*	0.14*	0.059*	0.096*	0.098*	0.027*
CN(C(=O)COc1ccc(S(=O)(=O)N2CCOCC2)cc1[N+](=O)[O-])C1CCS(=O)(=O)C1 (configuration not stated)	i	i	i	-16	-0.0047	i	x	x	x	x	x	x
Nc1nc(N)nc(-c2ccc(Oc3ccccc3)cc2)n1	i	i	i	1	-0.093	i	x	x	x	x	x	x
O=C(Nc1ccn(-c2ccccc2)n1)c1ccc(S(=O)(=O)N2CCCCCC2)cc1	i	i	i	-6	x	i	u	0.0041	0.029	0.0072	0.016*	0.011
Cc1ccc([N+](=O)[O-])c(-c2n[nH]c(=S)n2-c2cccc(Cl)c2)c1	i	i	i	-5	7.1*	i	0.014*	0.032*	0.037	0.012*	u	0.012*
O=C(O)CSc1ncnc2sc3c(c12)CCCC3	i	i	i	-8	12*	i	0.006	0.0065*	u	0.0099*	0.018	0.0093
SMILES	KCNK9 inh	KCNQ1 block	KCNK3 inh	hERG protect	Cl transport mod	KCNQ1 pot	KCC2 secondary	KCC2 bumet counter	KCC2 sec2	HEK293 Tl flux	KCC2 retest ouab	HEK counter2
Cc1onc(-c2cccc(Cl)c2Cl)c1C(=O)O/N=C(\N)c1ccc([N+](=O)[O-])o1	i	i	i	-8	-4.9*	i	0.007	0.0033	u	0.0048*	0.017	0.0079*
CC(C)(C)C1CCCCC1NC(=O)c1ccncc1 (configuration not stated)	i	i	i	-3	x	i	x	x	x	x	x	x
CN(C)c1ccc(/C=N/n2c(-c3cccnc3)n[nH]c2=S)cc1	i	i	i	-13	0.82	i	x	x	x	x	x	x
COc1cccc(NC(=O)CSc2nc3c(sc4ccccc43)c(=O)n2CCN(C)C)c1	i	i	i	-15	1.3	i	x	x	x	x	x	x
C/C(=N\NC(=S)NC(C)C)c1ccccc1OC(F)F	i	i	i	-4	6*	i	0.0062	0.0097*	0.033	0.012*	0.022	0.015*
O=C(CNC(=O)c1ccco1)Nc1ccc2c(c1)OCCO2	i	i	i	-13	x	i	x	x	x	x	x	x
COCCNc1nc2nonc2nc1N(C)Cc1cccc2cnccc12	i	i	i	-9	-3.1*	i	0.0066	0.0049	0.028	0.0079	u	0.011
O=C(COC(=O)CCCSc1nc2ccccc2[nH]1)NC(=O)NC1CCCC1	i	i	i	-6	-0.9	i	0.0092	0.0053	0.033	u	0.02	0.01
